Blank lines part the entries; values can stand above or below the compound they belong to. Calls of active or inactive are those of the source. The rule behind the calls is not given here.
Key:
[1] = target: T1, Dual specificity mitogen-activated protein kinase kinase 3 (Homo sapiens) (UniProt P46734); experiment: Inhibition of full length human MEK3 (1 to 318 residues) expressed in mammalian expression system assessed as enzyme activity at 10 uM by KINOMEScan assay relative to control; parameters: scale not given: the % may be the effect or the level left
T1 sequence (whole entry): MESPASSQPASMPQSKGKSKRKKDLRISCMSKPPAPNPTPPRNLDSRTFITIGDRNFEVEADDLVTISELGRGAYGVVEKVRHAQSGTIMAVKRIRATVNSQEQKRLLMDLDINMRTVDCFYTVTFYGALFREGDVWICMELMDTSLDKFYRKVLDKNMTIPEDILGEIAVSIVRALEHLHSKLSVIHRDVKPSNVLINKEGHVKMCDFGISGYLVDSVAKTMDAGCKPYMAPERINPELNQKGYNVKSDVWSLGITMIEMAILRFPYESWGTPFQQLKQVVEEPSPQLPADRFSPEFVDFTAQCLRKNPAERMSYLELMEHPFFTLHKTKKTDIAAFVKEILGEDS
In short: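 In vitro ATP-site competition binding assay (KinomeScan) across a panel of 456 kinases. Compound was tested at 1 and 10 μM. The read-out is the binding inhibition score relative to control.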

[2] = target: Actin-related protein 2 (Homo sapiens) (UniProt P61160); experiment: Binding affinity to ACTR2 in human NCI-H23 cells at 1 uM by mass spectrometry based pull down assay; assay type: cell-based
In short: (§1)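 NCI-H23 or NCI-H358 cells were grown and lysed. Lysates were incubated overnight at 4 °C with 1 μM biotinylated covalent probe or DMSO, then pulled down on streptavidin beads. Proteins were run on polyacrylamide gels and stained with Coomassie. Bands were excised, digested and identified by mass spectrometry.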

[3] = target: Apoptosis regulator BAX (Homo sapiens) (UniProt Q07812); experiment: Binding affinity to BAX in human NCI-H23 cells at 1 uM by mass spectrometry based pull down assay; assay type: cell-based
[4] = target: B-cell receptor-associated protein 31 (Homo sapiens) (UniProt P51572); experiment: Binding affinity to BCAP31 in human NCI-H23 cells at 1 uM by mass spectrometry based pull down assay; assay type: cell-based
[5] = target: Amidophosphoribosyltransferase (Homo sapiens) (UniProt Q06203); experiment: Binding affinity to PPAT in human NCI-H23 cells at 1 uM by mass spectrometry based pull down assay; assay type: cell-based
[6] = target: Aldehyde dehydrogenase family 3 member A2 (Homo sapiens) (UniProt P51648); experiment: Binding affinity to ALDH3A2 in human NCI-H358 cells at 1 uM by mass spectrometry based pull down assay; assay type: cell-based
[7] = target: Aldehyde dehydrogenase family 16 member A1 (Homo sapiens) (UniProt Q8IZ83); experiment: Binding affinity to ALDH16A1 in human NCI-H358 cells at 1 uM by mass spectrometry based pull down assay; assay type: cell-based; in short: as §1
[8] = target: T2, Serine/threonine-protein kinase D2 (Homo sapiens) (UniProt Q9BZL6); experiment: Binding affinity to PRKD2 in human NCI-H358 cells at 1 uM by mass spectrometry based pull down assay; assay type: cell-based
T2 sequence (whole entry): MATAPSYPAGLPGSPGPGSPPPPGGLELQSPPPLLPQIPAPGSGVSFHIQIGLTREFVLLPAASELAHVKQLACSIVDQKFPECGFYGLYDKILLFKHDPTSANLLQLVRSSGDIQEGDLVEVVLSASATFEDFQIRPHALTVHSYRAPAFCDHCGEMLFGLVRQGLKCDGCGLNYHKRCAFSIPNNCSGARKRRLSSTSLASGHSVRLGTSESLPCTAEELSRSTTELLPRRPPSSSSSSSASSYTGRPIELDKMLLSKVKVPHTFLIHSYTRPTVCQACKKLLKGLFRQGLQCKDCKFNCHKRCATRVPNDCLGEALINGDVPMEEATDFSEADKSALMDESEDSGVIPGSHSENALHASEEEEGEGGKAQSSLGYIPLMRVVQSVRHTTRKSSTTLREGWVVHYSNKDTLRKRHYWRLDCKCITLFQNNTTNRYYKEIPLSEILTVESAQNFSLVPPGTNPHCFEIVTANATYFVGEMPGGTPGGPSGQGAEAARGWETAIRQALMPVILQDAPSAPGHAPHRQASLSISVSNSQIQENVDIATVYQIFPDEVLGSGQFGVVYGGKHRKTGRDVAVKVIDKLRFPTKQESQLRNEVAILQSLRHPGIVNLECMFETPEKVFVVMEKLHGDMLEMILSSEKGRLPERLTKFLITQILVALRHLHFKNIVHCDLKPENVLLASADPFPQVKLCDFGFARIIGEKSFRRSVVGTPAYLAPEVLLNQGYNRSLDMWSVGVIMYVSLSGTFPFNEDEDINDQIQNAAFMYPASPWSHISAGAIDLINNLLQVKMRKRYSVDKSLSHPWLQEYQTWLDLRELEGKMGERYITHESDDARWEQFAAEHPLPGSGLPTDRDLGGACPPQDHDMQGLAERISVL

[9] = target: Myosin regulatory light chain 12B (Homo sapiens) (UniProt O14950); experiment: Binding affinity to MYL12B in human NCI-H358 cells at 1 uM by mass spectrometry based pull down assay; assay type: cell-based
[10] = target: Epithelial splicing regulatory protein 1 (Homo sapiens) (UniProt Q6NXG1); experiment: Binding affinity to ESRP1 in human NCI-H358 cells at 1 uM by mass spectrometry based pull down assay; assay type: cell-based
[11] = target: Proteasome adapter and scaffold protein ECM29 (Homo sapiens) (UniProt Q5VYK3); experiment: Binding affinity to KIAA0368 in human NCI-H358 cells at 1 uM by mass spectrometry based pull down assay; assay type: cell-based
[12] = target: Protein transport protein Sec23A (Homo sapiens) (UniProt Q15436); experiment: Binding affinity to SEC23A in human NCI-H358 cells at 1 uM by mass spectrometry based pull down assay; assay type: cell-based
[13] = target: Macrophage-stimulating protein receptor (Homo sapiens) (UniProt Q04912); experiment: Inhibition of RON in human SKCO1 cells at 1 uM after 4 hrs using biotin labeled IQCAIKSLSR probe by mass-spectrometric analysis relative to control; assay type: cell-based

Sequence of Apoptosis regulator BAX (Homo sapiens) (Q07812 whole entry): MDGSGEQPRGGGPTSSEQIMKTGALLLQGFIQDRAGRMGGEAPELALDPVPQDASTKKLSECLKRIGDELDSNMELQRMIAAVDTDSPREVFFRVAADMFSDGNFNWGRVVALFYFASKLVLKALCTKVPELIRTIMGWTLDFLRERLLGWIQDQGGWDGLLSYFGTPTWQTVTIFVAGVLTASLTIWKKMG
Sequence of Protein transport protein Sec23A (Homo sapiens) (Q15436 whole entry): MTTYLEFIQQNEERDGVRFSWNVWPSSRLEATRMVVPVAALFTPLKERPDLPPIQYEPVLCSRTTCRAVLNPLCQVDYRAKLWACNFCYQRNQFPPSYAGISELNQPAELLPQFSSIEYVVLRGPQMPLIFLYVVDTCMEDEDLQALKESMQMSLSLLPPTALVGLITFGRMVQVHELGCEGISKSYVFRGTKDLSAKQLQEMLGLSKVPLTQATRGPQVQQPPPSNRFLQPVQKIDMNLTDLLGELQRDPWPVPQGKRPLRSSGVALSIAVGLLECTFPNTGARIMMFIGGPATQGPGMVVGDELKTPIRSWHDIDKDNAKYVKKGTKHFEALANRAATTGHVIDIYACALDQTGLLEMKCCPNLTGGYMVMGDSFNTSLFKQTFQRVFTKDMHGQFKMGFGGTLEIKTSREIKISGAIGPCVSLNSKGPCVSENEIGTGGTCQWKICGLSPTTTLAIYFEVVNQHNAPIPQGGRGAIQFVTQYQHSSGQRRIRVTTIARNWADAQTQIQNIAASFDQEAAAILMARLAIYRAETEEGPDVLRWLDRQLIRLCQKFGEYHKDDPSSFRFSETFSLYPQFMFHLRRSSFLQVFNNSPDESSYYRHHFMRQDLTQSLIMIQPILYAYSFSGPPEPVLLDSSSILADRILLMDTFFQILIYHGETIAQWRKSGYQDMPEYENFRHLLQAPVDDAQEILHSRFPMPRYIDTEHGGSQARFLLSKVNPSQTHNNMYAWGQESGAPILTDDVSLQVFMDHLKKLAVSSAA
Sequence of Amidophosphoribosyltransferase (Homo sapiens) (Q06203 whole entry): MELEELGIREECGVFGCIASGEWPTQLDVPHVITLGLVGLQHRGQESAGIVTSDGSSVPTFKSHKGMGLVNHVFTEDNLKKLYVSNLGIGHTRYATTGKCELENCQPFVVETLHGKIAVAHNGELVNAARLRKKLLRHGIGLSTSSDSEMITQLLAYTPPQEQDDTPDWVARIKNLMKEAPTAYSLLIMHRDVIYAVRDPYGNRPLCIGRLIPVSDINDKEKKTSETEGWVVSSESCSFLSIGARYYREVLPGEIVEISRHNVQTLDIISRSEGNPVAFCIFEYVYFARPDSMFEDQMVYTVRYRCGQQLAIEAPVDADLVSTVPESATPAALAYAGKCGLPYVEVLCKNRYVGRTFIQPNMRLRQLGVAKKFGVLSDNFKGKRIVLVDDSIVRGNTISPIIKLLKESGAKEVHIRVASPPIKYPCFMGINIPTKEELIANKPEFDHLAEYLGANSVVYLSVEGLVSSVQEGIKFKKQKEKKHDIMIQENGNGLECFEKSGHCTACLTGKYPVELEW
Sequence of Epithelial splicing regulatory protein 1 (Homo sapiens) (Q6NXG1 whole entry): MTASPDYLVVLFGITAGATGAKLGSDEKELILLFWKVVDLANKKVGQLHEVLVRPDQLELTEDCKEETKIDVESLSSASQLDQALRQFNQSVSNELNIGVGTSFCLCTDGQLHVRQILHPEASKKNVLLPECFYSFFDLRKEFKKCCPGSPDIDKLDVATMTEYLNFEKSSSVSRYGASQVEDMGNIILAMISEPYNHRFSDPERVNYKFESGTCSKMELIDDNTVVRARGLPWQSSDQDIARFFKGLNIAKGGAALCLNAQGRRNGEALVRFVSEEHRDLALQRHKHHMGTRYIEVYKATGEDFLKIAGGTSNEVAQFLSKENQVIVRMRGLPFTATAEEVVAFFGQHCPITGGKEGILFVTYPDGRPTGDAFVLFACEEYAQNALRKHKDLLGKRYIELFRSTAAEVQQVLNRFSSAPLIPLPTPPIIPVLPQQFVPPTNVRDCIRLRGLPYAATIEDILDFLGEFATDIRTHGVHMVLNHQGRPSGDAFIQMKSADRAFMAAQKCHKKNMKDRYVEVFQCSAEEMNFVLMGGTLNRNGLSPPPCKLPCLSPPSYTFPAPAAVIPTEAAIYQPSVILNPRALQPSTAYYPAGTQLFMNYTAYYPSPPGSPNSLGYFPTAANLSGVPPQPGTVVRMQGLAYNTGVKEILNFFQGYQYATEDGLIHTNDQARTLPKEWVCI
Sequence of Aldehyde dehydrogenase family 16 member A1 (Homo sapiens) (Q8IZ83 whole entry): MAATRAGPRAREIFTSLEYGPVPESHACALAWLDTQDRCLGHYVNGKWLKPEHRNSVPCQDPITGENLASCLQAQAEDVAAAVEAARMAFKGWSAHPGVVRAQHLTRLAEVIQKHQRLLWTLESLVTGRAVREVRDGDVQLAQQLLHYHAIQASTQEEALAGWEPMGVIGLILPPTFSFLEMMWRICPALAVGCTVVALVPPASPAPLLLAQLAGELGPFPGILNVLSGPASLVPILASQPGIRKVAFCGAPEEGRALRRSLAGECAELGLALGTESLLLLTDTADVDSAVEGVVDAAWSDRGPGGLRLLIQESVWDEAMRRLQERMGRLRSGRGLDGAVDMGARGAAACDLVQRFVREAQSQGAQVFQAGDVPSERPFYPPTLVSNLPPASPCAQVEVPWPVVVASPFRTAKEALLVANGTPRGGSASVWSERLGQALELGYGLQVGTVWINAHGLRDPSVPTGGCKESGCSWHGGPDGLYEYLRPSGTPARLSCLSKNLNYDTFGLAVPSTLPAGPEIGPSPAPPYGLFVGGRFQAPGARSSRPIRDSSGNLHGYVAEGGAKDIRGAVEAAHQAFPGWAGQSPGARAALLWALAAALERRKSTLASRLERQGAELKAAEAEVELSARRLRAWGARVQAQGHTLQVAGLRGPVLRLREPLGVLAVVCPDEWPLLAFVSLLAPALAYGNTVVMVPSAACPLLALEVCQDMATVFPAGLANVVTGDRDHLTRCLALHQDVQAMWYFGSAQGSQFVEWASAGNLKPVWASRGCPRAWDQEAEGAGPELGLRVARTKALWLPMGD
Sequence of Proteasome adapter and scaffold protein ECM29 (Homo sapiens) (Q5VYK3 whole entry): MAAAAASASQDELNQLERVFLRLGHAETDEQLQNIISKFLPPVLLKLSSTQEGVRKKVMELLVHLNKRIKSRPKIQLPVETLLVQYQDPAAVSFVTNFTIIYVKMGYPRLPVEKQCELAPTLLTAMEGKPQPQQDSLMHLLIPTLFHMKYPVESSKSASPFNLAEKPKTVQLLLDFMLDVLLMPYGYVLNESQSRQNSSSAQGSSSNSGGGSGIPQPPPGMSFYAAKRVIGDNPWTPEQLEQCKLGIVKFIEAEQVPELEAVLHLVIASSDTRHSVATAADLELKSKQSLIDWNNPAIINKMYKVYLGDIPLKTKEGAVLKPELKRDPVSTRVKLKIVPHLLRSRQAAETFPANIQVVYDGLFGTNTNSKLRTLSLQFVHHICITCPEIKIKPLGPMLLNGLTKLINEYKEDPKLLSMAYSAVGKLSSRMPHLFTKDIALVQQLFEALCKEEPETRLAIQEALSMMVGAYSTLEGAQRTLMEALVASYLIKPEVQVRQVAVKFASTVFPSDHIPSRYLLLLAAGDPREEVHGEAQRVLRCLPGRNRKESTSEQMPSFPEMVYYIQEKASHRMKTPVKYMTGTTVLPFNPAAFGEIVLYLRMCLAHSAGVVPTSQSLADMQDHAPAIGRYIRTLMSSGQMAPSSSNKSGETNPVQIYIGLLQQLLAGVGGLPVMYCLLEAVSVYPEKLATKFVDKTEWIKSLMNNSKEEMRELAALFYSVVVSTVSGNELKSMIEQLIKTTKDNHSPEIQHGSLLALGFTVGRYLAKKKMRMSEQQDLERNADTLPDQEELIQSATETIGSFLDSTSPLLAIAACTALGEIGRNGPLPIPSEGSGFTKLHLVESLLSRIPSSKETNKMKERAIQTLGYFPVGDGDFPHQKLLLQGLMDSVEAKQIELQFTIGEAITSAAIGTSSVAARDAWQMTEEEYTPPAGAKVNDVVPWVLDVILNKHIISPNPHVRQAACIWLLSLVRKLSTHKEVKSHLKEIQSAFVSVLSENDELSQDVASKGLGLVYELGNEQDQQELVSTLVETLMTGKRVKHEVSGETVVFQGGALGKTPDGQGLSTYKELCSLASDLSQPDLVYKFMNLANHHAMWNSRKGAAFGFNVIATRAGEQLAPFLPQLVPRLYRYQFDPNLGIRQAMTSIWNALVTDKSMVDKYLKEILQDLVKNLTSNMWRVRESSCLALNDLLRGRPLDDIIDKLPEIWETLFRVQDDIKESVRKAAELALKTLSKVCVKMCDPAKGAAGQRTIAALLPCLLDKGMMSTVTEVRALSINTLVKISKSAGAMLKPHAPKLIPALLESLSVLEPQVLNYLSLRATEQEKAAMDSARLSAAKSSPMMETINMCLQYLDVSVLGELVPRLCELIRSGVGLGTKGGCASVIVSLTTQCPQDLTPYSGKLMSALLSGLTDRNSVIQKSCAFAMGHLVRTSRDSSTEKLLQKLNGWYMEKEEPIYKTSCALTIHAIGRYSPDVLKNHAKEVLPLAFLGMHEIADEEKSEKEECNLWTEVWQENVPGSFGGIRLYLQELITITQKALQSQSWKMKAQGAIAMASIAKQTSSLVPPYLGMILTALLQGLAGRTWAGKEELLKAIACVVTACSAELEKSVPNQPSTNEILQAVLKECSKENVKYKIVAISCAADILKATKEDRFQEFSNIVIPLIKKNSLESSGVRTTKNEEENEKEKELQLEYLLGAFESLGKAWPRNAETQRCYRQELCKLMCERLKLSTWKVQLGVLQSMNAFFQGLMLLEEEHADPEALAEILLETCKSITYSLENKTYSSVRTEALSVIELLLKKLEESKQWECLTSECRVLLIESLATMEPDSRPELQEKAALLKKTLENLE
Sequence of Myosin regulatory light chain 12B (Homo sapiens) (O14950 whole entry): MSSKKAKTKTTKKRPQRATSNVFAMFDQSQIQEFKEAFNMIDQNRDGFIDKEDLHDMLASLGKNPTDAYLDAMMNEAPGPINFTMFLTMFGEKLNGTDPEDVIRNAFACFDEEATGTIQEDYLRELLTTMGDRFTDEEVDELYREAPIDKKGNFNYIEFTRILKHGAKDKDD

SMILES: COc1cc(O)c2c(c1)/C=C/C[C@H](O)[C@H](O)C(=O)/C=C\C[C@H](C)OC2=O
- Activity [1]: 1.4%

- Activity [2]: Active
- Activity [3]: Active
- Activity [4]: Active
- Activity [5]: Active
- Activity [6]: Active
- Activity [7]: Active
- Activity [8]: Active
- Activity [9]: Active
- Activity [10]: Active
- Activity [11]: Active
- Activity [12]: Active
SMILES: C=CC(=O)Nc1ccccc1Nc1nc(Nc2ccc(N3CCN(CCOCCOCCOCCNC(=O)CCCC[C@@H]4SC[C@@H]5NC(=O)N[C@@H]54)CC3)cc2)ncc1Cl

SMILES: C=CC(=O)Nc1ccccc1Oc1nc(Nc2cnn(CCOC)c2)ncc1Cl
- inhibition [13]: -4.2%

From ChEMBL document CHEMBL4118021, “Studies of TAK1-centered polypharmacology with novel covalent TAK1 inhibitors” (Bioorg Med Chem, 2017)
